In ChEMBL document CHEMBL1146242, “Synthesis and antibacterial activity of novel oxazolidinones with methylene oxygen- and methylene sulfur-linked substituents at C5-position” (2007):
≈ marks a conversion by molar mass, not a printed value.

Columns and labels:
Type in all cases: functional
[1] = system: Staphylococcus aureus; test: Antimicrobial activity against Staphylococcus aureus 15187 by agar dilution method
In short: (§1)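 NCCLS agar dilution MIC in Mueller Hinton agar. Compounds were made up as 1 mg/mL DMSO stocks and serially diluted 2-fold into molten agar, final range 16 to 0.015. Direct colony suspensions in saline were set to 0.5 McFarland, diluted 10-fold, and spotted with a replicator. Plates were incubated in ambient air at 35 °C for 18–24 h.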

[2] = system: Staphylococcus aureus; test: Antimicrobial activity against methicillin-resistant Staphylococcus aureus 562 by agar dilution method; in short: as §1
[3] = system: Staphylococcus aureus; test: Antimicrobial activity against methicillin-resistant Staphylococcus aureus 33 by agar dilution method; in short: as §1
[4] = system: Enterococcus faecalis; test: Antimicrobial activity against Enterococcus faecalis ATCC 29212 by agar dilution method
In short: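 Compounds were stocked at 1 mg/mL in DMSO. Direct colony suspensions in saline were set to 0.5 McFarland, diluted 10-fold and applied with a replicator. Plates were incubated in ambient air at 35 °C for 18–24 h.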

[5] = system: Enterococcus faecium; test: Antimicrobial activity against vancomycin-resistant Enterococcus faecium 6A by agar dilution method; in short: as §1
[6] = system: Streptococcus pyogenes; test: Antimicrobial activity against Streptococcus pyogenes ATCC 19615 by agar dilution method
[7] = system: Streptococcus pneumoniae; test: Antimicrobial activity against Streptococcus pneumoniae ATCC 6303 by agar dilution method
In short: (§2)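 NCCLS agar dilution with serial 2-fold drug dilutions in Mueller Hinton agar, 16–0.015 µg/mL final. Drug stocks were 1 mg/mL in DMSO. The inoculum was a 0.5 McFarland saline colony suspension diluted 10-fold and replicator-spotted. As fastidious organisms, plates were incubated in 5% CO₂ at 35 °C for 18–24 h.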

[8] = system: Moraxella catarrhalis; test: Antimicrobial activity against Moraxella catarrhalis M2 by agar dilution method
In short: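 MIC was read by NCCLS agar dilution using doubling dilutions in Mueller Hinton agar, 16–0.015 µg/mL final, from 1 mg/mL DMSO stocks. Colonies were suspended in saline to 0.5 McFarland, diluted 10-fold and transferred with a replicator. Plates were incubated at 35 °C for 18–24 h.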

[9] = system: Haemophilus influenzae; test: Antimicrobial activity against Haemophilus influenzae ATCC 49247 by agar dilution method; in short: as §2
[10] = system: Staphylococcus aureus; test: Antimicrobial activity against Staphylococcus aureus ATCC 25923 by agar dilution method; in short: as §1

| SMILES | MIC [1] | MIC [2] | MIC [3] | MIC [4] | MIC [5] | MIC [6] | MIC [7] | MIC [8] | MIC [9] | MIC [10] |
| --- | --- | --- | --- | --- | --- | --- | --- | --- | --- | --- |
| O=C1O[C@@H](CO)CN1c1ccc(N2CCN(c3ccc([N+](=O)[O-])s3)CC2)c(F)c1 | 0.5 µg/mL (≈ 1.18 µM) | 0.5 µg/mL (≈ 1.18 µM) | 0.5 µg/mL (≈ 1.18 µM) | 0.5 µg/mL (≈ 1.18 µM) | 0.5 µg/mL (≈ 1.18 µM) | 0.5 µg/mL (≈ 1.18 µM) | 1 µg/mL (≈ 2.37 µM) | 2 µg/mL (≈ 4.73 µM) | 8 µg/mL (≈ 18.9 µM) | 0.5 µg/mL (≈ 1.18 µM) |
| CC(=O)NC[C@H]1CN(c2ccc(N3CCOCC3)c(F)c2)C(=O)O1 [LINEZOLID] |  |  |  |  | 2 µg/mL (≈ 5.93 µM) | 2 µg/mL (≈ 5.93 µM) |  | > 4 µg/mL | 4 µg/mL (≈ 11.9 µM) |  |
| CC(=O)NC[C@H]1CN(c2ccc(N3CCN(c4ccc([N+](=O)[O-])s4)CC3)c(F)c2)C(=O)O1 | 0.25 µg/mL (≈ 0.539 µM) | 0.25 µg/mL (≈ 0.539 µM) | 0.25 µg/mL (≈ 0.539 µM) | 0.25 µg/mL (≈ 0.539 µM) | 0.25 µg/mL (≈ 0.539 µM) | 0.125 µg/mL (≈ 0.27 µM) | 0.125 µg/mL (≈ 0.27 µM) | 0.25 µg/mL (≈ 0.539 µM) | 8 µg/mL (≈ 17.3 µM) | 0.25 µg/mL (≈ 0.539 µM) |
| Cc1ccccc1S(=O)(=O)NC(=O)OC[C@H]1CN(c2ccc(N3CCN(c4ccc([N+](=O)[O-])s4)CC3)c(F)c2)C(=O)O1 | 16 µg/mL (≈ 25.8 µM) | 16 µg/mL (≈ 25.8 µM) | 16 µg/mL (≈ 25.8 µM) | 8 µg/mL (≈ 12.9 µM) | 1 µg/mL (≈ 1.61 µM) | 0.5 µg/mL (≈ 0.807 µM) | 1 µg/mL (≈ 1.61 µM) | > 8 µg/mL | > 16 µg/mL | 16 µg/mL (≈ 25.8 µM) |
| CN[C@H](CC(C)C)C(=O)N[C@H]1C(=O)N[C@@H](CC(N)=O)C(=O)N[C@H]2C(=O)N[C@H]3C(=O)N[C@H](C(=O)N[C@H](C(=O)O)c4cc(O)cc(O)c4-c4cc3ccc4O)[C@H](O)c3ccc(c(Cl)c3)Oc3cc2cc(c3O[C@@H]2O[C@H](CO)[C@@H](O)[C@H](O)[C@H]2O[C@H]2C[C@](C)(N)[C@H](O)[C@H](C)O2)Oc2ccc(cc2Cl)[C@H]1O [VANCOMYCIN] |  |  |  |  | > 16 µg/mL |  | 0.5 µg/mL (≈ 0.345 µM) | > 16 µg/mL | > 64 µg/mL |  |
| CC(=O)OC[C@H]1CN(c2ccc(N3CCN(c4ccc([N+](=O)[O-])s4)CC3)c(F)c2)C(=O)O1 | 0.5 µg/mL (≈ 1.08 µM) | 0.5 µg/mL (≈ 1.08 µM) | 0.5 µg/mL (≈ 1.08 µM) | 0.5 µg/mL (≈ 1.08 µM) | 1 µg/mL (≈ 2.15 µM) | 0.25 µg/mL (≈ 0.538 µM) | 1 µg/mL (≈ 2.15 µM) | > 16 µg/mL | > 16 µg/mL | 0.5 µg/mL (≈ 1.08 µM) |
